Where “and” joins values, the source holds several entries; their conditions need not be identical. Equal values may be shown once.
Assays:
Rattus norvegicus [1] = species on record: Rattus norvegicus; test: (§1) Area under curve of the compound was determined; assay type: ADME, organism-based; details: in vivo
Procedure, shortened: (§2)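 Rats given a single iv dose via the right femoral vein after full recovery from anaesthesia, then a saline flush. Free drug dissolved in DMSO/10 mM H3PO4 (10/1); sodium salt in water. Blood (200 µL) drawn from a left femoral artery cannula at 2, 5, 10, 30 min and 1, 3, 5, 7 h. Plasma diluted in H3PO4 with camptothecin internal standard.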

[2] = Maximum plasma concentration at a dose of 4 mg/kg in Rat Plasma after iv administration; assay type: ADME, organism-based; set-up: dose 4 mg/kg, route intravenous; procedure, shortened: as §2
[3] = Mean residence time at a dose of 4 mg/kg in Rat Plasma after iv administration; assay type: ADME, organism-based; set-up: dose 4 mg/kg, route intravenous; procedure, shortened: as §2
[4] = Tmax at a dose of 4 mg/kg in Rat Plasma after iv administration; assay type: ADME, organism-based; set-up: dose 4 mg/kg, route intravenous; procedure, shortened: as §2
Mus musculus [5] = test: Antitumor activity evaluated as tumor weight on day 21 of Meth A Fibrosarcoma in BALB/c mice at a dose of 100 mg/kg administered intravenously on day 5; assay type: functional; details: route intravenous
Procedure, shortened: (§3)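 Meth A cells, 5 × 10^5/mouse, inoculated subcutaneously on day 0 into 7 week old male BALB/c mice, five per group. A single intravenous injection on day 5; saline for controls. Tumours weighed on day 21. Doses in mg/kg expressed as free drug. Inhibition rate derived from tumour weight relative to the saline control group.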

Mus musculus [6] = test: Antitumor activity evaluated as tumor weight on day 21 of Meth A Fibrosarcoma in BALB/c mice at a dose of 25 mg/kg administered intravenously on day 5; assay type: functional; details: route intravenous; procedure, shortened: as §3
Mus musculus [7] = test: Antitumor activity evaluated as tumor weight on day 21 of Meth A Fibrosarcoma in BALB/c mice at a dose of 50 mg/kg administered intravenously on day 5; assay type: functional; details: route intravenous; procedure, shortened: as §3
Mus musculus [8] = test: Inhibition rate of tumor growth at 100 mg/kg single iv administration against Meth A fibrosarcoma cells in BALB/c Mice; assay type: functional
Procedure, shortened: (§4)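 Male BALB/c mice, 7 weeks old (five per group), inoculated s.c. with Meth A cells at 5 × 10^5 cells/mouse on day 0. Single i.v. injection on day 5, doses expressed as free drug equivalent; control group given saline. Tumors weighed on day 21 (mean ± SD); inhibition rate derived from tumor weight relative to control.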

Mus musculus [9] = test: (§5) Inhibition rate of tumor growth at 25 mg/kg single iv administration against Meth A fibrosarcoma cells in BALB/c Mice; assay type: functional; procedure, shortened: as §3
Mus musculus [10] = test: Inhibition rate of tumor growth at 50 mg/kg single iv administration against Meth A fibrosarcoma cells in BALB/c Mice; assay type: functional; procedure, shortened: as §4
[11] = (§6) Half life at a dose of 4 mg/kg in Rat Plasma after iv administration; assay type: ADME, organism-based; set-up: dose 4 mg/kg, route intravenous; procedure, shortened: as §2
Rattus norvegicus [12] = test: Vdss at a dose of 4 mg/kg in Rat Plasma after iv administration; assay type: organism-based; set-up: dose 4 mg/kg; procedure, shortened: as §2
Rattus norvegicus [13] = test: CLtot at a dose of 4 mg/kg in Rat Plasma after iv administration; assay type: organism-based; set-up: dose 4 mg/kg; procedure, shortened: as §2
Mus musculus [14] = test: as §5; assay type: functional; procedure, shortened: as §4; remark: listed apart in the source
Mus musculus [15] = test: Evaluated for survival time of P388 Leukemia implanted female CDF1 Mice at a dose of 100 mg/kg; assay type: functional
Procedure, shortened: (§7)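 Female CDF1 mice inoculated intraperitoneally on day 0 with 1 × 10^6 P388 or P388/ADM (adriamycin-resistant, MDR-expressing) cells per mouse. Intravenous dosing on days 1, 5 and 9; doses listed are total mg/kg. Survival monitored for 40 days, reported as mean ± SD days. T/C% = (mean survival days of treated group / mean survival days of control group) × 100.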

Mus musculus [16] = test: Evaluated for survival time of P388 Leukemia implanted female CDF1 Mice at a dose of 50 mg/kg; assay type: functional; procedure, shortened: as §7
Mus musculus [17] = test: Evaluated for survival time of P388/ADM Leukemia implanted female CDF1 Mice at a dose of 50 mg/kg; assay type: functional; procedure, shortened: as §7
Mus musculus [18] = test: Ratio between mean survival days of treated group and control group at a dose of 100 mg/kg; assay type: functional; procedure, shortened: as §7
Mus musculus [19] = test: Ratio between mean survival days of treated group and control group at a dose of 25 mg/kg; assay type: functional; procedure, shortened: as §7
Mus musculus [20] = test: Ratio between mean survival days of treated group and control group at a dose of 50 mg/kg; assay type: functional; procedure, shortened: as §7
Mus musculus [21] = test: Evaluated for survival time of P388/ADM Leukemia implanted female CDF1 Mice at a dose of 100 mg/kg; assay type: functional; procedure, shortened: as §7
Mus musculus [22] = test: Evaluated for survival time of P388 Leukemia implanted female CDF1 Mice at a dose of 25 mg/kg; assay type: functional; procedure, shortened: as §7
Mus musculus [23] = species on record: Mus musculus; test: Ratio between mean survival days of treated group and control group; assay type: functional; procedure, shortened: as §7
Mus musculus [24] = test: Evaluated for survival time of P388/ADM Leukemia implanted female CDF1 Mice at a dose of 25 mg/kg
[25] = as §6; assay type: ADME, organism-based; set-up: dose 4 mg/kg, route intravenous; remark: listed apart in the source
Procedure, shortened: (§8)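 Rats given a single i.v. dose via right femoral vein after recovery from anesthesia, then saline flush. Blood drawn from left femoral artery cannula at 2, 5, 10, 30 min and 1, 3, 5, 7 h. Plasma diluted in 0.146 M H3PO4 with CPT internal standard, then on-line SPE and C18 HPLC with fluorescence detection (ex 390/em 513 nm). LOQ 2 ng/mL. Noncompartmental analysis; AUCinf by trapezoidal rule with extrapolation; n = 1–2 rats.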

[26] = as §1; assay type: ADME; procedure, shortened: as §8

With `CCc1c2c(nc3ccc(N)cc13)-c1cc3c(c(=O)n1C2)COC(=O)[C@]3([O-])CC.[Na+]` the AUC inf (Rattus norvegicus [1]) was 1.71 µg/h/mL, the Cmax [2] was 10500 ng/mL and the MRT inf [3] was 1.09 h. For the same compound, the Tmax [4] was 2 min, the Antitumor activity (Mus musculus [5]) was 0.88 g and the Antitumor activity (Mus musculus [6]) was 0.93 g. For the same compound, the Antitumor activity (Mus musculus [7]) was 0.88 g, the Inhibition rate (Mus musculus [8]) was 69.3% and the Inhibition rate (Mus musculus [9]) was 62.3%. For the same compound, the Inhibition rate (Mus musculus [10]) was 64% and the half-life [11] was 2.26 h.
In the case of `CCc1c2c(nc3ccc(N)cc13)-c1cc3c(c(=O)n1C2)COC(=O)[C@]3(O)CC` [listing 1 of 2 here], the Vdss (Rattus norvegicus [12]) is reported as 2.65 L/kg and 2.37 L/kg and the CL (mL.min-1.kg-1) (Rattus norvegicus [13]) is reported as 40.3 and 34.5.
With `CCc1c2c(nc3ccc(OC(=O)N4CCC(N5CCCCC5)CC4)cc13)-c1cc3c(c(=O)n1C2)COC(=O)[C@]3(O)CC` [IRINOTECAN] the Antitumor activity (Mus musculus [5]) was 1.16 g, the Antitumor activity (Mus musculus [6]) was 1.24 g and the Antitumor activity (Mus musculus [7]) was 1.31 g. The Antitumor activity (Mus musculus [14]) was 49.5%, the Survival time (Mus musculus [15]) was 17.5 days and the Survival time (Mus musculus [16]) was 14.5 days. For the same compound, the Survival time (Mus musculus [17]) was 14.7 days, the Inhibition rate (Mus musculus [8]) was 52.7% and the Inhibition rate (Mus musculus [10]) was 46.6%. The T/C (Mus musculus [18]) was 228%, the T/C (Mus musculus [19]) was 172% and 129% and the T/C (Mus musculus [20]) was 189%. It also gave a Survival time (Mus musculus [21]) of 15.7 days.
With `COc1cccc2c1C(=O)c1c(O)c3c(c(O)c1C2=O)C[C@@](O)(C(=O)CO)C[C@@H]3O[C@H]1C[C@H](N)[C@H](O)[C@H](C)O1` [DOXORUBICIN] the Activity (Mus musculus [22]) was 20 days, the T/C (Mus musculus [23]) was 261% and 102% and the Activity (Mus musculus [24]) was 9.8 days.
Work on `CCc1c2c(nc3ccc(N)cc13)-c1cc3c(c(=O)n1C2)COC(=O)[C@]3(O)CC` [listing 2 of 2 here] yielded a Cmax [2] of 10500 ng/mL, an MRT inf [3] of 1.09 h and a Tmax [4] of 2 min. The half-life [25] was 2.25 h and the AUC inf [26] was 2.08 µg/h/mL.

Reference: ChEMBL document CHEMBL1148490, “Synthesis, characterization, and preliminary in vivo tests of new poly(ethylene glycol) conjugates of the antitumor agent 10-amino-7-ethylcamptothecin” (J Med Chem, 2004)
